Reference: ChEMBL document CHEMBL5329223, “Newly synthesized 6-substituted piperazine/phenyl-9-cyclopentyl containing purine nucleobase analogs act as potent anticancer agents and induce apoptosis via inhibiting Src in hepatocellular carcinoma cells” (RSC Med Chem, 2023)
Calls of active or inactive are those of the source. The calls are words filed in the database; no cut-off is given here.

Key:
[1] = biological target: Proto-oncogene tyrosine-protein kinase Src (Homo sapiens) (UniProt P12931); assay: Inhibition of Src activation in human Huh-7 cells assessed as decrease in phosphorylated Rb level at 5 uM incubated for 72 hrs by Western blot analysis; format: cell-based
Proto-oncogene tyrosine-protein kinase Src (Homo sapiens), sequence (P12931 2-536 limits assumed): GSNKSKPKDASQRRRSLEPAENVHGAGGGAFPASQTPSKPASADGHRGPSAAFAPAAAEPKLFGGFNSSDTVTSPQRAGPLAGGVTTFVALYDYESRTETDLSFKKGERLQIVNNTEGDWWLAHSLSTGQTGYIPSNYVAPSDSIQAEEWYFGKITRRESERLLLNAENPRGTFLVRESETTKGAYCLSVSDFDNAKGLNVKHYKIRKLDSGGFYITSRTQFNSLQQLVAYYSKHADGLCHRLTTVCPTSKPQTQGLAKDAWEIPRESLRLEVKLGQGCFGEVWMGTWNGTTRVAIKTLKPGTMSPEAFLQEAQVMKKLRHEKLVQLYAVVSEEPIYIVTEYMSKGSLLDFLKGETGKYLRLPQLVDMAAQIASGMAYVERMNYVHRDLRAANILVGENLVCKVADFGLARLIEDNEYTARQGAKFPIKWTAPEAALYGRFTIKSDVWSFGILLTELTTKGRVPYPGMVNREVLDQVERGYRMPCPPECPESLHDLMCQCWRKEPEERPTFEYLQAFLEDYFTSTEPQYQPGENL
Outline: (§1)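 Huh7 cells (300 000 per dish) treated 24 h after seeding with 5 μM or DMSO for 72 h. Immunoblot for PARP-1, phospho-Src Tyr416, Src, Rb, phospho-Rb Ser807/811, Cdk2; calnexin and actin as loading controls.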

[2] = biological target: Tyrosine-protein kinase BTK (Homo sapiens) (UniProt Q06187); assay: Inhibition of human BTK at 5 uM by Kinomescan profiling analysis relative to control
Tyrosine-protein kinase BTK (Homo sapiens), sequence (Q06187 whole entry): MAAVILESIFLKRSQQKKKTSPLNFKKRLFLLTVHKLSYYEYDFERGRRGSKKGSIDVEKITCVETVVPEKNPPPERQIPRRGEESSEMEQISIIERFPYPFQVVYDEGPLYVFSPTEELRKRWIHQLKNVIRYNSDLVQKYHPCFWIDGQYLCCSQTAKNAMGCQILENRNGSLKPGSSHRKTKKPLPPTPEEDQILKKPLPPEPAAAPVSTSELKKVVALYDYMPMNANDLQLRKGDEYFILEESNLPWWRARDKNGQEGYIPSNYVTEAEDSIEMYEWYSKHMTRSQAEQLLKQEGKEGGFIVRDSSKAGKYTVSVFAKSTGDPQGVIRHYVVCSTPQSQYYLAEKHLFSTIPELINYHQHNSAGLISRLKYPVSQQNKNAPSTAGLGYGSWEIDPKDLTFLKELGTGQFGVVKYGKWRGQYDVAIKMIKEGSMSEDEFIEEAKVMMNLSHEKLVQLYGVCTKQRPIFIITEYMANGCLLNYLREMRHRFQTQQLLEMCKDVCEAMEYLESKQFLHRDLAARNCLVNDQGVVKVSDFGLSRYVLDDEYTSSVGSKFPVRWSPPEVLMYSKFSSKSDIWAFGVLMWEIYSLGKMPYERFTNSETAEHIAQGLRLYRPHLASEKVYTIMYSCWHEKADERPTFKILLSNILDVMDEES
Outline: (§2)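 Compounds in DMSO screened by KINOMEScan against a panel of human kinases for direct interaction, at 5000 nM or 10 000 nM depending on compound; scores calculated relative to DMSO negative control.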

[3] = test system: SNU-182; assay: Cytotoxicity against human SNU-182 cells assessed as cell growth inhibition incubated for 72 hrs by SRB assay; format: functional, cell-based; details: SNU-182, 72 h
Outline: (§3)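 Cells seeded at 1000–3000 per well, treated after 24 h with 2.5–40 μM (40, 20, 10, 5, 2.5 μM) for 72 h, in duplicate or triplicate; DMSO negative control. Fixed with 10% TCA 1 h at 4 °C, stained with 0.4% SRB in 1% acetic acid, dye solubilized in 10 mM TBS, A515 read; OD normalized to DMSO control, IC50 from growth-inhibition curves.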

[4] = test system: SNU-423; assay: Cytotoxicity against human SNU-423 cells assessed as cell growth inhibition incubated for 72 hrs by SRB assay; format: functional, cell-based; details: SNU-423, 72 h; outline: as §3
[5] = test system: Hep 3B2; assay: Cytotoxicity against human Hep3B cells assessed as cell growth inhibition incubated for 72 hrs by SRB assay; format: functional, cell-based; outline: as §3
[6] = biological target: Proto-oncogene tyrosine-protein kinase Src (Homo sapiens) (UniProt P12931); assay: Inhibition of Src activation in human Huh-7 cells assessed as decrease in Cdk2 level at 5 uM incubated for 72 hrs by Western blot analysis; format: cell-based; outline: as §1
[7] = test system: Huh-7; assay: Upregulation of intracellular ATP level in human Huh-7 cells at 5 uM incubated for 72 hrs by Kinase Glo assay; format: functional, cell-based
Outline: (§4)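 Huh7 and Mahlavu cells grown 24 h, then treated with 5 μM for 72 h. Lysates protein-normalized by Bradford; ATP read by Kinase-Glo Plus luminescence per kit protocol. Staurosporine positive control, DMSO negative control.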

[8] = test system: Huh-7; assay: Cytotoxicity against human Huh-7 cells assessed as cell growth inhibition at 0.625 to 5 uM measured upto 72 hrs by RT-CES analysis; format: functional, cell-based; details: dose 0.625-5 µM
Outline: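 Huh7 cells, 2000 per well, treated 24 h after seeding alongside DMSO control; cell index from impedance recorded every 30 min; plots for each concentration normalized to DMSO-treated cells.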

[9] = test system: Mahlavu; assay: Upregulation of intracellular ATP level in human Mahlavu cells at 5 uM incubated for 72 hrs by Kinase Glo assay; format: functional, cell-based; outline: as §4
[10] = test system: SNU-449; assay: Cytotoxicity against human SNU-449 cells assessed as cell growth inhibition incubated for 72 hrs by SRB assay; format: functional, cell-based; details: SNU-449, 72 h; outline: as §3
[11] = biological target: Proto-oncogene tyrosine-protein kinase Src (Homo sapiens) (UniProt P12931); assay: Inhibition of Src activation in human Huh-7 cells assessed as decrease in cyclin E level at 5 uM incubated for 72 hrs by Western blot analysis; format: cell-based; outline: as §1
[12] = Cytotoxicity against human FOCUS cells assessed as cell growth inhibition incubated for 72 hrs by SRB assay; format: functional, cell-based; outline: as §3
[13] = test system: Huh-7; assay: Induction of morphological changes in human Huh-7 cells assessed as horseshoe-like condensed nuclei at 5 uM incubated for 72 hrs by Hoechst 33258 dye based microscopy; format: functional, cell-based
Outline: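 Huh7 cells on coverslips (50 000 per well) given 5 μM or DMSO 24 h after seeding for 72 h; permeabilized with ice-cold methanol 10 min, Hoechst 33258 stain 5 min in the dark, imaged by fluorescence microscopy with 40× objective.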

[14] = biological target: Proto-oncogene tyrosine-protein kinase Src (Homo sapiens) (UniProt P12931); assay: Inhibition of Src activation in human Huh-7 cells assessed as decrease in phosphorylated Src level at 5 uM incubated for 72 hrs by Western blot analysis; format: cell-based; outline: as §1
[15] = test system: PLC; assay: Cytotoxicity against human PLC cells assessed as cell growth inhibition incubated for 72 hrs by SRB assay; format: functional, cell-based; outline: as §3
[16] = test system: Mahlavu; assay: Cytotoxicity against human Mahlavu cells assessed as cell growth inhibition incubated for 72 hrs by SRB assay; format: functional, cell-based; outline: as §3
[17] = test system: Huh-7; assay: Induction of apoptosis in human Huh-7 cells assessed as increase in PARP-1 cleavage at 5 uM incubated for 72 hrs by Western blot analysis; format: functional, cell-based; outline: as §1
[18] = biological target: ALK tyrosine kinase receptor (Homo sapiens) (UniProt Q9UM73); assay: Inhibition of human ALK at 5 uM by Kinomescan profiling analysis relative to control; outline: as §2
ALK tyrosine kinase receptor (Homo sapiens), sequence (Q9UM73 19-1620 limits assumed): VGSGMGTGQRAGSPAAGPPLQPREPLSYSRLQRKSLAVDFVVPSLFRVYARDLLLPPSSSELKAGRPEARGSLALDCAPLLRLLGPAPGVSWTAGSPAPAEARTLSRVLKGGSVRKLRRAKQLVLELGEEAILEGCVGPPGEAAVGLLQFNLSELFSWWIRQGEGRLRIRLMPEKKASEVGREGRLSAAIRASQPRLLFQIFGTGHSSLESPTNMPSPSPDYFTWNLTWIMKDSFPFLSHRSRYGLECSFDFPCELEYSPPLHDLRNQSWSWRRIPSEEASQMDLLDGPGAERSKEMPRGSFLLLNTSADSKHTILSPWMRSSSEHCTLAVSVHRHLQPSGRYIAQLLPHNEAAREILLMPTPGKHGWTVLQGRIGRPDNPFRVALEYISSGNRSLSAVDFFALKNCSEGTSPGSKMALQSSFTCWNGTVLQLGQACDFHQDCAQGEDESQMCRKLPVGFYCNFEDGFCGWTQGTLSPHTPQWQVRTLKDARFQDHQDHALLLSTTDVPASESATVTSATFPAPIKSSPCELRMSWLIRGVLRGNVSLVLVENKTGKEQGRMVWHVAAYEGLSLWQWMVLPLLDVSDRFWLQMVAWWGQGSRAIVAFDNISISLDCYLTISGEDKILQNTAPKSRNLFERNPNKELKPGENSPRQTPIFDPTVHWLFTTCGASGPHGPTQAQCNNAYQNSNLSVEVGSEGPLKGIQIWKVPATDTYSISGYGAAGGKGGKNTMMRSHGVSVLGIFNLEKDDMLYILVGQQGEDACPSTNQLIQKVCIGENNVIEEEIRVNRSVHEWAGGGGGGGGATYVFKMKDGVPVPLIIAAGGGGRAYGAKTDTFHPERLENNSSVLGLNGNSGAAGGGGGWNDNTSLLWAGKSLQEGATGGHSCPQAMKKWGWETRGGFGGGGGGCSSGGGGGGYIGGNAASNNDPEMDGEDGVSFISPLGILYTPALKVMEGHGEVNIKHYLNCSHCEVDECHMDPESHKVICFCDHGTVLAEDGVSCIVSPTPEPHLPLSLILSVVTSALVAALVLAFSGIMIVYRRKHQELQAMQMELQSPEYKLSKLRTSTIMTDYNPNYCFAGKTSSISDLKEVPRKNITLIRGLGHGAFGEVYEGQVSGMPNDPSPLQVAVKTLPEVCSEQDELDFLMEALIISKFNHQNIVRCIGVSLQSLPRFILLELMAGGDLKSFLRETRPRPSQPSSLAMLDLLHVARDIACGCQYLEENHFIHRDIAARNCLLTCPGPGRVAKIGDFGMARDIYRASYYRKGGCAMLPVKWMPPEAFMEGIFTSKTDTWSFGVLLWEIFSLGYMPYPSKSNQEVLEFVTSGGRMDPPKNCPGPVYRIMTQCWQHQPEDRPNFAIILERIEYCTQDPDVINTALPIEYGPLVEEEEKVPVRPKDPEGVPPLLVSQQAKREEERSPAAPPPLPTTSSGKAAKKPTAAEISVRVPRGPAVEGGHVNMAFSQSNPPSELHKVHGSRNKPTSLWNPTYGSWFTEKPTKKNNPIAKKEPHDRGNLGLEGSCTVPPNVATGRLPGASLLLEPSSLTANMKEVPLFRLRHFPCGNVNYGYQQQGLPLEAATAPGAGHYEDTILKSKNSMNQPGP

[19] = test system: HCT-116; assay: Cytotoxicity against human HCT-116 cells assessed as cell growth inhibition incubated for 72 hrs by SRB assay; format: functional, cell-based; details: HCT-116, 72 h; outline: as §3
[20] = test system: Huh-7; assay: Cytotoxicity against human Huh-7 cells assessed as cell growth inhibition incubated for 72 hrs by SRB assay; format: functional, cell-based; details: Huh-7, 72 h; outline: as §3
[21] = test system: SNU-387; assay: Cytotoxicity against human SNU-387 cells assessed as cell growth inhibition incubated for 72 hrs by SRB assay; format: functional, cell-based; details: SNU-387, 72 h; outline: as §3
[22] = test system: SNU-475; assay: Cytotoxicity against human SNU-475 cells assessed as cell growth inhibition incubated for 72 hrs by SRB assay; format: functional, cell-based; details: SNU-475, 72 h; outline: as §3
[23] = test system: MCF7; assay: Cytotoxicity against human MCF7 cells assessed as cell growth inhibition incubated for 72 hrs by SRB assay; format: functional, cell-based; details: MCF7, 72 h; outline: as §3
[24] = test system: Huh-7; assay: Induction of cell cycle arrest in human Huh-7 cells assessed as increase in accumulation of cells at subG1 phase at 5 uM incubated for 72 hrs by PI staining based flow cytometry; format: functional
Outline: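 Huh7 and Mahlavu cells serum-starved 24 h to synchronize, then given 5 μM or DMSO in fresh growth medium for 72 h. Trypsinized, fixed in ice-cold 70% ethanol at least 3 h at −20 °C, PI-stained with a cell cycle kit, analyzed by flow cytometry for SubG1.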

[25] = test system: HepG2; assay: Cytotoxicity against human HepG2 cells assessed as cell growth inhibition incubated for 72 hrs by SRB assay; format: functional, cell-based; details: HepG2, 72 h; outline: as §3
[26] = test system: SNU-398; assay: Cytotoxicity against human SNU-398 cells assessed as cell growth inhibition incubated for 72 hrs by SRB assay; format: functional, cell-based; details: SNU-398, 72 h; outline: as §3
[27] = biological target: T1, Discoidin domain-containing receptor 2 (Homo sapiens) (UniProt Q16832); assay: Inhibition of human DDR2 at 10 uM by Kinomescan profiling analysis relative to control; outline: as §2
T1 sequence (whole entry): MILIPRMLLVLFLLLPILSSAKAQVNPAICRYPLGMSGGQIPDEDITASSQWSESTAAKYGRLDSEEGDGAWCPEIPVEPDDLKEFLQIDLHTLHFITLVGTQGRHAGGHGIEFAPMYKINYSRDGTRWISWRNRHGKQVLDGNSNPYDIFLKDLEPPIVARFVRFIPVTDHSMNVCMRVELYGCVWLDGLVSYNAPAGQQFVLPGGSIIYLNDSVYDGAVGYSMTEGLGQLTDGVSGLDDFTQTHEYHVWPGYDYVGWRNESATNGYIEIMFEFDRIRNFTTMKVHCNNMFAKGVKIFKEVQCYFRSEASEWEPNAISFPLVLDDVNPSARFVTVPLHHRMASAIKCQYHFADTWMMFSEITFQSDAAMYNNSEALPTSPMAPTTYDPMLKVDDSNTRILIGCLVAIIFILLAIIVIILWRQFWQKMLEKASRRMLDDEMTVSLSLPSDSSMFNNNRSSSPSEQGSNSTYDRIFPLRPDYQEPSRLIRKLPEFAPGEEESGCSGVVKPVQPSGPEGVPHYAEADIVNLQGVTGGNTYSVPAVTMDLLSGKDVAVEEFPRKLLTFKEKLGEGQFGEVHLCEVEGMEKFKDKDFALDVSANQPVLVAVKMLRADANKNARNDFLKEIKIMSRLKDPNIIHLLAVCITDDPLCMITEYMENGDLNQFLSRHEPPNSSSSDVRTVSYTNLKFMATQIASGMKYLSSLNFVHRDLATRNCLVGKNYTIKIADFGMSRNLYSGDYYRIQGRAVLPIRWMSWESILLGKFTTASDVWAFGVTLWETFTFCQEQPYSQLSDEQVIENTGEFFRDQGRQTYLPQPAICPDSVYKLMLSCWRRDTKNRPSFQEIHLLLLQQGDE

| SMILES | IC50 [3] [nM] | IC50 [4] [nM] | IC50 [5] [nM] | Activity [7] | growth inhibition (GI) [8] | Activity [9] | IC50 [10] [nM] | IC50 [12] [nM] | Activity [13] | IC50 [15] [nM] | IC50 [16] [nM] | Activity [17] | IC50 [19] [nM] | IC50 [20] [nM] | IC50 [21] [nM] | IC50 [22] [nM] | IC50 [23] [nM] | Activity [24] | IC50 [25] [nM] | IC50 [26] [nM] | further results |
| --- | --- | --- | --- | --- | --- | --- | --- | --- | --- | --- | --- | --- | --- | --- | --- | --- | --- | --- | --- | --- | --- |
| c1ccc(N2CCN(c3ncnc4c3ncn4C3CCCC3)CC2)cc1 | 6000 | 11000 | < 100 | Active | Active | Active | 2000 | 600 | Active | 4000 | 200 | Active | 2100 | 1000 | 13000 | 5800 | 100 | Active | 2400 | 1200 | inhibition [1]: Active; inhibition [2]: 1.9%; inhibition [6]: Active; inhibition [11]: Active; inhibition [14]: Active; inhibition [18]: 13% |
| c1ccc(Oc2ccc(-c3ncnc4c3ncn4C3CCCC3)cc2)cc1 | 65000 | 9900 | 100 | inactive | Active | inactive | < 100 | 500 | Active | 6500 | 100 | Active | 800 | 700 | 20000 | 2500 | 2800 | Active | 2 | 200 | inhibition [27]: 6% |
